System: not listed separately
Assay: Selectivity ratio, ratio of IC50 for MAOB to IC50 for MAOA

Ratio IC50	SMILES
140	NCc1cn(-c2ccncc2)nn1
2.89	NCc1cn(-c2ccc(C(=O)O)cc2)nn1
0.95	NCc1cn(-c2cccc(C(=O)O)c2)nn1
526	NCc1cn(-c2ccccc2)nn1

Target: T1, Amine oxidase [flavin-containing] A (Homo sapiens, UniProt P21397)
T1 sequence (P21397 whole entry): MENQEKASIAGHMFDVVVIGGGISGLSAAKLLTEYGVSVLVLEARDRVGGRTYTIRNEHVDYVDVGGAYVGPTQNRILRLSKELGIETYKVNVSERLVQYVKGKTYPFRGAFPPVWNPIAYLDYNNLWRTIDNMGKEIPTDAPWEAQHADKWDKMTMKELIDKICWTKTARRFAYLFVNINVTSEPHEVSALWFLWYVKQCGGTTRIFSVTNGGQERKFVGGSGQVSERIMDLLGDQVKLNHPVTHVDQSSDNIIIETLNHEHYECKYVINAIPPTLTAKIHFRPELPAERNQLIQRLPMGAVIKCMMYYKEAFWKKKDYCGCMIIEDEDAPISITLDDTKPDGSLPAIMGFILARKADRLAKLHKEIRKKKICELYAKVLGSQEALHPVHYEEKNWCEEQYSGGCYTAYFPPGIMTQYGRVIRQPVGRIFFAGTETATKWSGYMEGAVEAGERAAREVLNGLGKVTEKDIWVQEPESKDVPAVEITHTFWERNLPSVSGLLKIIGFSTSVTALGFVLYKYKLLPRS
Assay: Inhibition of MAOA by spectrofluorimetry
Outline: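 Fluorescence-based microplate assay for MAO-A and MAO-B inhibition, following the group's earlier reported method. Click reaction mixtures, made with CuSO4 and sodium ascorbate in t-BuOH/H2O (1:1) over 24 h, were diluted into 96-well plates from 0 to 100 μM. Fluorescence was read at λex 360 nm and λem 460 nm.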

IC50	SMILES
0.83 µM	NCc1cn(-c2ccncc2)nn1
19.6 µM	NCc1cn(-c2ccc(C(=O)O)cc2)nn1
50.7 µM	NCc1cn(-c2cccc(C(=O)O)c2)nn1
0.97 µM	NCc1cn(-c2ccccc2)nn1

Target: T2, Amine oxidase [flavin-containing] B (Homo sapiens, UniProt P27338)
T2 sequence (P27338 whole entry): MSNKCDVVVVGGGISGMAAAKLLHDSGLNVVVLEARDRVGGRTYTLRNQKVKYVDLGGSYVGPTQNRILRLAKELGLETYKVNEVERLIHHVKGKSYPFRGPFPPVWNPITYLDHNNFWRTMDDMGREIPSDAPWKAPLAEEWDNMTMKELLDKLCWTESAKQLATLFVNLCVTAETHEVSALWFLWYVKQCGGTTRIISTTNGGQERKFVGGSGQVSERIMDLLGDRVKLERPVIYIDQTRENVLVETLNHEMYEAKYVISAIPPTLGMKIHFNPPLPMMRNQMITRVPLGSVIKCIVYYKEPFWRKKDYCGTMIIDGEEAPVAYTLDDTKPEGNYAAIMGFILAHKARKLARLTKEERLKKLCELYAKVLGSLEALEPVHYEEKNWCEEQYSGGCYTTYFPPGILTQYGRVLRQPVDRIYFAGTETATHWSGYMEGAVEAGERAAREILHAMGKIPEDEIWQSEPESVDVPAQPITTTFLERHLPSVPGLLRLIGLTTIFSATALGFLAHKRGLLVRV
Assay: Inhibition of MAOB by spectrofluorimetry

IC50	SMILES
116 µM	NCc1cn(-c2ccncc2)nn1
56.9 µM	NCc1cn(-c2ccc(C(=O)O)cc2)nn1
62.1 µM	NCc1cn(-c2cccc(C(=O)O)c2)nn1
511 µM	NCc1cn(-c2ccccc2)nn1
